Calls of active or inactive are those of the source. The rule behind the calls is not given here. Numbered stars: 1 amine (or outer) side, 2 acyl side, 3 side chain; on linkers, the order of the positions; unused ones are H or OH. Square brackets hold non-standard residues; d marks the D form. Peptide text beside a SMILES is read from it. X1 = CC1(C)SC[C@@H](C(=O)[*:2])N1[*:1]; Tle = CC(C)(C)[C@H](N)C(=O)O
Tests used:
[1] = Binding affinity to GST-calcineurin fusion protein substrate docking site (unknown origin) expressed in Escherichia coli BL21 cells by fluorescence anisotropy assay; design: species or system Homo sapiens
Procedure, shortened: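 GST–CN fusion expressed in E. coli BL21, glutathione-Sepharose purified. FA read at ex 485/em 525 nm; KD from fitting FA versus CN concentration with correction for fluorophore–protein interaction.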

[2] = (§1) Inhibition of FITC-labelled […] binding to calcineurin (unknown origin) by modified fluorescence anisotropy assay; design: species or system Homo sapiens
Homo sapiens = species: Homo sapiens; assay: as §1
Serum [3] = assay: Drug metabolism in 25% human serum at 37 degC at 6 hrs; assay type: ADME, cell-free
Procedure, shortened: (§2)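 Peptides were incubated in diluted human serum (25%) at 37 °C for up to 6 h. The amount of intact peptide remaining was monitored over time by HPLC.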

[4] = Half life in 25% human serum at 37 degC; assay type: ADME; procedure, shortened: as §2
HeLa = assay: Inhibition of calcineurin in human HeLa cells assessed as blocked of GFP-NFAT translocation at 500 nM prior to ionomycin treatment by fluorescence based confocal microscopy in presence of ionomycin; assay type: cell-based
Procedure, shortened: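 HeLa cells stably expressing GFP–NFAT1 pretreated with R11-conjugated peptide (500 nM), then stimulated with ionomycin. Time-lapse live-cell confocal imaging; increase in nuclear fluorescence after 10 min ionomycin compared with inhibitor-free control (100%). Mean ± SD from at least 30 cells; two-tailed t test.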

Albumin = Albumin (Bos taurus, UniProt P02769); assay: Binding affinity to bovine serum albumin; assay type: ADME; settings: cattle, isolated protein
Chain of Albumin (P02769 whole entry): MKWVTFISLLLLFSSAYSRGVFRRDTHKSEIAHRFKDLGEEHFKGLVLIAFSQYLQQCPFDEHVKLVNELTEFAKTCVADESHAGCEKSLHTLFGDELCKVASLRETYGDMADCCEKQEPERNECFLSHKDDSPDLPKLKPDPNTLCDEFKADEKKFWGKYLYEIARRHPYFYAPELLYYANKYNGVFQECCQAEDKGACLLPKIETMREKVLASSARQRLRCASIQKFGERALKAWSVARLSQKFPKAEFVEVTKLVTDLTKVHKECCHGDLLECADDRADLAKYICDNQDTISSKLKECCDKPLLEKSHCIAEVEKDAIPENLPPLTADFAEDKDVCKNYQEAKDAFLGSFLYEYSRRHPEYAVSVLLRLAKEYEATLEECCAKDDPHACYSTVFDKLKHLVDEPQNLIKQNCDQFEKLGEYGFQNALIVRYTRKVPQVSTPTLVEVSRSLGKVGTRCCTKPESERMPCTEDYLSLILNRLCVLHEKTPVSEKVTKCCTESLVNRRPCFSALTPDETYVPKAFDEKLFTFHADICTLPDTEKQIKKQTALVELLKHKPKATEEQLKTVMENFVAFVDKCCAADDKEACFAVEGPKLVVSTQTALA

[5] = target: T1, Tyrosine-protein phosphatase non-receptor type 1 (Homo sapiens, UniProt P18031); assay: Binding affinity to PTP1B (unknown origin)
T1 sequence (P18031 whole entry): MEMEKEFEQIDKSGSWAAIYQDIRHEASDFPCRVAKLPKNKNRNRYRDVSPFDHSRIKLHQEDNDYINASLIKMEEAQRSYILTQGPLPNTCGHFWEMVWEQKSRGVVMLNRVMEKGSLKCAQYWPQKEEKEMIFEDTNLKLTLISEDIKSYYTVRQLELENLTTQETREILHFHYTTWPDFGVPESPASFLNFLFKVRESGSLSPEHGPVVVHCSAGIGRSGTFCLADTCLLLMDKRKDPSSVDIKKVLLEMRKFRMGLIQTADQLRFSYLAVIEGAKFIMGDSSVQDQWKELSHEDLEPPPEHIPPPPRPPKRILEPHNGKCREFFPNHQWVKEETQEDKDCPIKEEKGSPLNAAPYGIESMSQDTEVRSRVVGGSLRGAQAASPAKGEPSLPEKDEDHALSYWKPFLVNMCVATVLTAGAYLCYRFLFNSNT

[6] = target: Tyrosine-protein phosphatase non-receptor type 6 (Homo sapiens, UniProt P29350); assay: Binding affinity to SHP1 (unknown origin)
Chain of Tyrosine-protein phosphatase non-receptor type 6 (P29350 whole entry): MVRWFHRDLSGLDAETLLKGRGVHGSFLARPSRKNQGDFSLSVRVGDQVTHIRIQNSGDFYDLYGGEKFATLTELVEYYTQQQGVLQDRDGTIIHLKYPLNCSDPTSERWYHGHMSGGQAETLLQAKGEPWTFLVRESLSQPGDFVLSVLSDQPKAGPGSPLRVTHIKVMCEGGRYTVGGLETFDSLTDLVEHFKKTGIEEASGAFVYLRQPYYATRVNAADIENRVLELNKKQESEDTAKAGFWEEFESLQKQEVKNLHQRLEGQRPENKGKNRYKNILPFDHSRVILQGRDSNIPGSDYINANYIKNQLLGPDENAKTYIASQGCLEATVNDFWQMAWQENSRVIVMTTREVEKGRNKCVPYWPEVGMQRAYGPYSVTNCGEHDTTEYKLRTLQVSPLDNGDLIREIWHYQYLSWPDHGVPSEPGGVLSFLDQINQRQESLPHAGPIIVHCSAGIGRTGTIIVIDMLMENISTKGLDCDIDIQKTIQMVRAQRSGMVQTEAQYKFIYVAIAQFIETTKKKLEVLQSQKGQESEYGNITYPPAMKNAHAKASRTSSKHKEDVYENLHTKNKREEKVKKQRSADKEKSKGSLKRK

[7] = test system: GTPase KRas (Homo sapiens), P01116 [G12V]; assay: Binding affinity to K-Ras G12V mutant (unknown origin)
Chain of GTPase KRas (Homo sapiens), P01116 [G12V] (P01116 whole entry G12V, the tested form may be a part): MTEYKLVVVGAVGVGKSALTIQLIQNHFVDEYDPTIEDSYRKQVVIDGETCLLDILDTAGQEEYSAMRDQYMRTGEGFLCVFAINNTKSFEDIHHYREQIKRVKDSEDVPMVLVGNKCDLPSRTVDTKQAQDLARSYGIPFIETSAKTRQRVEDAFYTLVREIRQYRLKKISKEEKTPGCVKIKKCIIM

[8] = target: Growth factor receptor-bound protein 2 (Homo sapiens) (UniProt P62993); assay: Binding affinity to SH2 domain of Grb2 (unknown origin)
Serum [9] = assay: Drug metabolism in 25% human serum assessed as compound remaining at 37 degC; assay type: ADME, cell-free
Procedure, shortened: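 Peptide incubated in human serum diluted to 25% at 37 °C; remaining intact peptide quantified by HPLC over time up to 6 h.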

| IC50 [2] [µM] | inhibition (Homo sapiens) | Compound | Kd [1] [µM] | inhibition (HeLa) [%] | other results |
| --- | --- | --- | --- | --- | --- |
|  |  | CCCOC(=O)CNC(=O)[C@H](CCC(=O)O)NC(=O)[C@H](CCC(=O)O)NC(=O)[C@H](Cc1cnc[nH]1)NC(=O)[C@@H]1CSC(C)(C)N1C(=O)CNC(=O)[C@@H](NC(=O)[C@@H](NC(=O)[C@@H](NC(=O)[C@@H](NC(=O)[C@@H](NC(=O)[C@@H]1CCCN1C(=O)[C@H](Cc1cnc[nH]1)NC(=O)[C@@H]1CCCN1C(=O)CNC(=O)CCSSC[C@H](NC(=O)[C@H](CCCNC(=N)N)NC(=O)[C@H](CCCNC(=N)N)NC(=O)[C@H](CCCNC(=N)N)NC(=O)[C@H](CCCNC(=N)N)NC(=O)[C@H](CCCNC(=N)N)NC(=O)[C@H](CCCNC(=N)N)NC(=O)[C@H](CCCNC(=N)N)NC(=O)[C@H](CCCNC(=N)N)NC(=O)[C@H](CCCNC(=N)N)NC(=O)[C@H](CCCNC(=N)N)NC(=O)[C@H](CCCNC(=N)N)NC(C)=O)C(N)=O)C(C)(C)C)[C@@H](C)CC)C(C)(C)C)[C@@H](C)CC)[C@@H](C)O |  | 95 |  |
| 0.28 | Dose-dependent effect | CC[C@H](C)[C@H](NC(=O)[C@@H](NC(=O)[C@@H](NC(=O)[C@@H](NC(=O)[C@@H]1CCCN1C(=O)[C@H](Cc1cnc[nH]1)NC(=O)[C@@H]1CCCN1C(=O)CN)C(C)(C)C)[C@@H](C)CC)C(C)(C)C)C(=O)N[C@H](C(=O)NCC(=O)N1CCC[C@H]1C(=O)N[C@@H](Cc1cnc[nH]1)C(=O)N[C@@H](CCC(=O)O)C(=O)N[C@@H](CCC(=O)O)C(=O)O)[C@@H](C)O (H-GPHP[Tle]I[Tle]ITGPHEE-OH) | 0.043 |  |  |
| 0.11 | Dose-dependent effect | CC[C@H](C)[C@H](NC(=O)[C@@H](NC(=O)[C@@H](NC(=O)[C@@H](NC(=O)[C@@H]1CCCN1C(=O)[C@H](Cc1cnc[nH]1)NC(=O)[C@@H]1CCCN1C(=O)CN)C(C)(C)C)[C@@H](C)CC)C(C)(C)C)C(=O)N[C@H](C(=O)NCC(=O)N1[C@H](C(=O)N[C@@H](Cc2cnc[nH]2)C(=O)N[C@@H](CCC(=O)O)C(=O)N[C@@H](CCC(=O)O)C(=O)O)CSC1(C)C)[C@@H](C)O (H-GPHP[Tle]I[Tle]ITG[X1]HEE-OH) | 0.0026 | 95 | Activity (Albumin): Not Active; Kd [5]: 9 µM; Kd [6]: > 15 µM; Activity [7]: inactive; Activity [8]: inactive; Stability (Serum [9]): 60% |
|  |  | H-GPHAVAVAAGPHEE-OH | > 200 |  |  |

| Compound | IC50 [2] [µM] | inhibition (Homo sapiens) | Kd [1] [µM] | inhibition (HeLa) [%] | other results |
| --- | --- | --- | --- | --- | --- |
| CC[C@H](C)[C@H](NC(=O)[C@@H](NC(=O)[C@@H]1CCCN1C(=O)[C@H](Cc1cnc[nH]1)NC(=O)[C@@H]1CCCN1C(=O)CN)C(C)C)C(=O)N[C@H](C(=O)N[C@H](C(=O)N[C@H](C(=O)NCC(=O)N1CCC[C@H]1C(=O)N[C@@H](Cc1cnc[nH]1)C(=O)N[C@@H](CCC(=O)O)C(=O)N[C@@H](CCC(=O)O)C(=O)O)C(C)O)[C@@H](C)CC)C(C)C (stereo not given in full) | 4.1 | Dose-dependent effect | 0.477 |  | Stability (Serum [3]): Unstable; half-life [4]: 1 h |
